pIC50, pKi: −log10 of the molar value.
Legend:
Rattus norvegicus = species on record: Rattus norvegicus; assay: Inhibitory activity against glucogon-stimulated glucose production from isolated primary rat hepatocytes; type: functional; conditions: hepatocyte
How it was run: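 Hepatocytes came from fed male Sprague-Dawley rats by two-step perfusion and were glycogen-loaded with 15 mM glucose and 10 nM insulin for 24 h. Cells were then given compound (0-1000 nM) plus 0.5 nM glucagon for 70 min in HEPES/bicarbonate buffer with 0.1% HSA, pH 7.4, 37 °C. Released glucose and glycogen were measured. Ki came from Schild analysis; mean ± SEM of four hepatocyte preparations.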

[1] = Half life period after intravenous administration (0.5 mg/kg) in dog was determined; type: ADME, organism-based, Canis lupus familiaris; conditions: in vivo
How it was run: (§1)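 Four purpose-bred male beagle dogs, 11-19 kg, 15-18 months old. Dosed 0.5 mg/kg intravenously, or 2.0 mg/kg perorally by gavage using the same dosing solution as the iv dose. Blood was sampled at set times from predose to 4 h postdose and assayed by LC-MS-MS. PK parameters were derived by noncompartmental analysis; half-lives are given as harmonic means.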

[2] = biological target: Glucagon receptor (Rattus norvegicus) (UniProt P30082); assay: (§2) In vitro binding affinity towards rat glucagon receptor
Sequence of Glucagon receptor (Rattus norvegicus) (P30082 whole entry): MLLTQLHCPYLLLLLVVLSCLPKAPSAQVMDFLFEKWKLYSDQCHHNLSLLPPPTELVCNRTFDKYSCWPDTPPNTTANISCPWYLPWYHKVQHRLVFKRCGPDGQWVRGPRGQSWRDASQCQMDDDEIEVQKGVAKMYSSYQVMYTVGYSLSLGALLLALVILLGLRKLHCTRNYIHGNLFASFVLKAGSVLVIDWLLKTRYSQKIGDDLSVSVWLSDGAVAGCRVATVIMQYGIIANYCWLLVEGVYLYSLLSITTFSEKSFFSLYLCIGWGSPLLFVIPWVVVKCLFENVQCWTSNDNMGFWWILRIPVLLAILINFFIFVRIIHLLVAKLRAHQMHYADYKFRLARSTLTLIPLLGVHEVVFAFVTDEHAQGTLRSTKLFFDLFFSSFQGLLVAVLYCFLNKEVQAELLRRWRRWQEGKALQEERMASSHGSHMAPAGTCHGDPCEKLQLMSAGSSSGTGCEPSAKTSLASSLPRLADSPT

[3] = Turnover in rat liver microsomes; type: ADME, Microsome
How it was run: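 Rat liver microsomes (0.331 mg/mL protein) with 10 µM compound, 1 mM UDP-GA and 1 mM NADPH in KH2PO4 buffer, pH 7.4, at 37 °C. Sampled at 0-30 min (n = 3), stopped with MeCN. Rate was taken from parent disappearance by LC-MS.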

[4] = tmax after peroral administration (2 mg/kg) in dog was determined; range 30-45; type: ADME, organism-based, Canis lupus familiaris; conditions: in vivo, po; how it was run: as §1
[5] = tmax in dog was determined; range 30-45; conditions: in vivo
[6] = Oral bioavailability in dog; type: ADME, organism-based, Canis lupus familiaris; conditions: in vivo; how it was run: as §1
Glucagon receptor [7] = biological target: Glucagon receptor (Homo sapiens, UniProt P47871); assay: In vitro binding affinity for recombinant human glucagon receptor (hGGR) in BHK cells; type: cell-based
Sequence of Glucagon receptor (Homo sapiens, UniProt P47871) (P47871 whole entry): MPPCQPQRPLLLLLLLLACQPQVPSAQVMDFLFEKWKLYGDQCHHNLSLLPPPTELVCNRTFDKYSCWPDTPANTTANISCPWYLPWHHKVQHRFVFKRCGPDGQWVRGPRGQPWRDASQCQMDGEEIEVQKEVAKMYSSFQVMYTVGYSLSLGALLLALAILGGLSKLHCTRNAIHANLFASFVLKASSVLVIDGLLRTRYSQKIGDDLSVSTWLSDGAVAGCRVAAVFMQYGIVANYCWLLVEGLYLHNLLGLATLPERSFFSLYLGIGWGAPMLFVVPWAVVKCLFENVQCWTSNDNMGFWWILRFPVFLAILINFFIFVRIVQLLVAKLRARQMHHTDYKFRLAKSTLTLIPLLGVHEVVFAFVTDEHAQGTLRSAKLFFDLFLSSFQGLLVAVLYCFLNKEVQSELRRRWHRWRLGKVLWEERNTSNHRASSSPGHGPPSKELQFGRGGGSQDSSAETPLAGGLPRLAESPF
How it was run: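 Membranes (4 µg) from BHK cells expressing the cloned human glucagon receptor. Compounds were diluted in DMSO, and a glucagon standard curve was run. IC50 given as mean ± SD, n = 3.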

Glucagon receptor [8] = biological target: Glucagon receptor (Rattus norvegicus, UniProt P30082); assay: as §2
Sequence of Glucagon receptor (Rattus norvegicus, UniProt P30082) (P30082 whole entry): as the sequence (P30082 whole entry) above

**Q.** With `Cc1cc(C)c(C)c(Cn2ccc3c(/C=N/NC(=O)c4ccc(O)c(C#N)c4)cccc32)c1C` as the compound, how does the pKi (Rattus norvegicus) read?
**A.** The pKi was 7.85.

**Q.** What about the half-life [1] of the same compound?
**A.** Its half-life is 66.6 min.

**Q.** And the Kb [2]?
**A.** The Kb was 0.38 nM.

**Q.** What about the Metabolism [3] of the same compound?
**A.** Its Metabolism is 34 pmol/min/mg.

**Q.** And the Tmax [4]?
**A.** The Tmax was 30 min.

**Q.** What about the Tmax [5] of the same compound?
**A.** The Tmax was 30 min.

**Q.** And the bioavailability [6]?
**A.** Its bioavailability is 15%.

**Q.** What about the pIC50 (Glucagon receptor [7]) of the same compound?
**A.** Its pIC50 is 8.64.

**Q.** And the pIC50 (Glucagon receptor [8])?
**A.** The pIC50 was 9.37.
